From ChEMBL document CHEMBL1212856, “Anti-Plasmodium activity of imidazolium and triazolium salts” (Bioorg Med Chem, 2010)

Key:
[1] = system: Plasmodium falciparum; assay: Antiplasmodial activity against Plasmodium falciparum 3D7 after 72 by LDH assay; assay type: functional, organism-based
Procedure, shortened: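 Non-synchronous chloroquine-sensitive P. falciparum culture at 2% hematocrit and 2% parasitemia, in RPMI-10Pf with twofold serial compound dilutions from a 10 mg/mL DMSO stock. Incubated 72 h at 37 °C under 95% N₂, 3% CO₂, 2% O₂. Resuspended samples went into parasite-specific LDH mix, read at 595 nm after 1 h. IC50 by non-linear regression; mean ± standard error of four independent determinations.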

[2] = system: CHO; assay: Cytotoxicity against CHO cells after 48 hrs by MTT assay; assay type: cell-based; conditions: Cricetulus griseus
Procedure, shortened: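 CHO cells in RPMI-1640 with 10% fetal calf serum, 25 mM HEPES and gentamicin, grown to 50% confluency before dosing. Dilution series made from a 10 mg/mL DMSO stock, with DMSO-alone controls. After 48 h the medium was replaced with […] for 30 min.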

IC50 [1] [µM]	Structure (SMILES)	IC50 [2] [µM]
16	c1ccc(Cn2cc[n+](Cc3ccccc3)c2)cc1	–
0.9	c1ccc(Cn2cc[n+](Cc3ccc4ccccc4c3)c2)cc1	–
2.9	Brc1ccc(C[n+]2ccn(Cc3ccccc3)c2)cc1	–
2	Clc1ccccc1Cn1cc[n+](Cc2ccccc2Cl)c1	–
1.4	Brc1ccccc1Cn1cc[n+](Cc2ccccc2Br)c1	–
0.5	O=C(Cn1cc[n+](CC(=O)c2ccc(Cc3ccccc3)cc2)c1)c1ccc(Cc2ccccc2)cc1	4.3
69	CSc1nn(-c2ccccc2)c[n+]1-c1ccccc1	224
7.8	C[n+]1c(-c2ccccc2)nn(Cc2ccccc2)c1-c1ccccc1	87
0.1	C[n+]1c(-c2ccccc2)nn(CC(=O)CCc2ccccc2)c1-c1ccccc1	143
3.4	C[n+]1cn(CC(=O)CCc2ccccc2)nc1-c1ccccc1	237
100	c1ccc(Cn2c[n+](Cc3ccccc3)cn2)cc1	74
73	O=C(Cn1c[n+](Cc2ccccc2)cn1)c1ccccc1	261
10.9	O=C(Cn1c[n+](CC(=O)c2ccc(Br)cc2)cn1)c1ccc(Br)cc1	20.9
894	O=C(Cn1cncn1)c1ccccc1	334

Further lines, the compound ahead of its results:

Structure (SMILES)	IC50 [1] [µM]	IC50 [2] [µM]
c1ccc2cc(Cn3cc[n+](Cc4ccc5ccccc5c4)c3)ccc2c1	0.9	27
Brc1ccc(Cn2cc[n+](Cc3ccc4ccccc4c3)c2)cc1	0.73	27
Fc1ccc(Cn2cc[n+](Cc3ccc(F)cc3)c2)cc1	17	56
Clc1ccc(Cn2cc[n+](Cc3ccc(Cl)cc3)c2)cc1	9	–
Brc1ccc(Cn2cc[n+](Cc3ccc(Br)cc3)c2)cc1	0.7	172
Ic1ccc(Cn2cc[n+](Cc3ccc(I)cc3)c2)cc1	0.35	33
Clc1cccc(Cn2cc[n+](Cc3cccc(Cl)c3)c2)c1	3.3	–
Brc1cccc(Cn2cc[n+](Cc3cccc(Br)c3)c2)c1	1.05	–
COc1ccc(Cn2cc[n+](Cc3ccc(OC)cc3)c2)cc1	5	30.6
O=[N+]([O-])c1ccc(Cn2cc[n+](Cc3ccc([N+](=O)[O-])cc3)c2)cc1	9	–
O=C(Cn1cc[n+](CC(=O)c2ccc(Cl)cc2)c1)c1ccc(Cl)cc1	2.6	53
CSc1nn(-c2ccccc2)c(C)[n+]1-c1ccccc1	3.1	307
C[n+]1c(-c2ccccc2)nn(Cc2ccc(Br)cc2)c1-c1ccccc1	1.68	33
Fc1c(F)c(F)c(-n2c[n+]3c(n2)CCC3)c(F)c1F	89	303
c1nc[nH]n1 [1,2,4-TRIAZOLE]	2900	1270
c1c[nH]cn1 [IMIDAZOLE]	368	3680
